Variants at the floor of the assay were thinned out.

B1: tRNA (parent)
chain: GUUCCGUUGGCGUAAUGGUAACGCGUCUCCCUCCUAAGGAGAAGACUGCGGGUUCGAGUCCCGUACGGAACG

The series covers variants of B1. In words: yeast fitness relative to wild type (ratio to wild type); higher = fitter; tRNA-Arg(CCU), competitive growth, 37 C, YPD. Put shortly: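 Genotype frequency changes were the basis for Darwinian fitness relative to wild type. The frequencies came from 100-nucleotide paired-end sequencing of gene amplicons from the start population and each end population of pooled yeast strains with tRNA-Arg(CCU) gene variants at the native locus. Competition ran in YPD at 37°C for 24 hours in six replicates, genotypes needed ≥ 100 starting reads, and estimates < 0.5 were set to 0.5.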
On to GUACCGUUGGCGUAACGGUAACGCGUCUCCCUCCUAAGGAGAAGAUUGCGGGUUCGAGUCCCGUACGGAACG [U3A U16C C46U], for which the yeast fitness came to 0.631.

With GUUCUGUUGGCGUAAUGGUUACGCGUCUCCCUCCUAAGGAGAAGACUGCGGGUUCGAGUCUUGUACGGAACG [C5U A20U C61U C62U], the yeast fitness was at most 0.5.

Take GUUUCGUAGGCGUAAUGGUAACGCGUCUCCCUUCUUAGGAGAAGACUGCGGGUUCGAGUCCCGUACGGAACG [C4U U8A C33U A36U]: the yeast fitness is 0.545.

Take GUUCCGUUGGCGUAAUGGUAACGCGUCUCCCUCCUAAGGGGAAGACUGCGGGUUCGAGUCCCGUACGCAACG [A40G G68C]: the yeast fitness is 0.709.

On to GUUCCGUUGGCGUAAUGGUAACGCGUCACCCUCCUAAGGGGAAGACUGCGGGUUCGAGUCCCGUUUGGAACG [U28A A40G A65U C66U], for which the yeast fitness was at most 0.5.

With GUUCCGUUGGCGUAAUGGUAACGCGUCUCCCUCCUACGGAGAAGACUGCGGGUUCGAGUCUCGUACGGAACG [A37C C61U], the yeast fitness is 0.681.

As to GUUCCGUUGGCGUAAUCGUUACGCGUCUCCCUGCUAAGGAGAAGACUGCGGGUUCGAGUCCCGUACGGAUCG [G17C A20U C33G A70U], the yeast fitness is at most 0.5.

Consider GUUCCGUUGGCGUACUGGUAACGCGUCUCCCUCCUAAGGAGAUGACUGGGGGUUCGAGUCCCGUACGGAACG [A15C A43U C49G], for which the yeast fitness was 0.515.

Regarding GUUCCGAUGGCGUCAUGGUAACGCAUCUCGCUCCUAAGGAGAAGACUGUGGGUUCGAGUCCCGUACGGAACG [U7A A14C G25A C30G C49U], the yeast fitness was determined as 0.557.

In the case of GUUCCGUUGGCGUAAUGGGAACGCGUCUUCCUCCUAAGGAGAAGACUGCGGGUUCGAGUCCCGUACGGACCG [U19G C29U A70C], the yeast fitness was at most 0.5.

Regarding GUUCCGUUGGCGUGGUGGUAACGCGUCUCCCUCCUAUGGAGAAGACUGCGGGUUUGAGUCCCGUACGGAACG [A14G A15G A37U C55U], the yeast fitness is at most 0.5.

On to GUUCCGUUGGCGUAAUGGUAACGCGUCUCGCUCCUAAGGAGAAGACUGCGGGUUCGAGUCCCGUACAGAACG [C30G G67A], for which the yeast fitness turned out to be 0.619.

Regarding GUUCCGUUGGCGUAAUGGUUACGCGUCUCCCUCCUAAGGAGAAAACUGCGGGUUCGAGUACCGUACGGAACG [A20U G44A C60A], the yeast fitness was at most 0.5.

For GUUCCGUUGGCGUAAUGGUAACGGGUUUCCCUUCUAAGGAGAAGACUGCCGGUUCGAGUCCCAUACGAAACG [C24G C27U C33U G50C G63A G68A], the yeast fitness amounted to 0.528.

Take GUUCCGUUGGCGUAAUGGCCACGCGUCUCCCUCCUAAGGAGAGGAAUGCGGGUUUGUGUCUCGUACGGAACG [U19C A20C A43G C46A C55U A57U C61U]: the yeast fitness was found to be 0.592.

Take GUUCCGUUGGCGUAAUGGUAACGCGUCUCCCUCGUAUGGAGAAGACUGGGGGUUCGAGUCCCGUACGGAACG [C34G A37U C49G]: the yeast fitness turned out to be 0.576.

With GUUCCGUUGGCGUGAUGGUAACGCGUCUCCCUCCUCAGGAGAAGACUGCGGGUUCGAGUCCCGUACGGAACG [A14G A36C], the yeast fitness was 0.561.

Consider GUUCCGUUGGCGUAGUGGUAACGGGUCUCCCUCCUAGGGAGAAGACUGAGGGUUCGAGUCCCGUACGGAACG [A15G C24G A37G C49A], for which the yeast fitness is at most 0.5.

As to GUUCCGUUGGCGUAAUGGUAACGCGUCUCGCUGCUAAGGAGAAGACUGCGGGUUCGAGUCCCGUACGGCACG [C30G C33G A69C], the yeast fitness amounted to 0.544.

As for GUUCGGUUGGCGUAAUGGUAACGCGACUCCCUCCUAAGGAGAAGAUUGCGGGUUCGAGUCCCGUACGGAACG [C5G U26A C46U], the yeast fitness is 0.96.

Turning to GUUCCGUUGGCGUAAUGGUAACGCGUCUCCCUCCUAAGGAGAAGACUCCGGGUUCGAGUACCGUACGGAACG [G48C C60A], the yeast fitness amounted to 0.644.

Consider GUUCCGUUGGCGUAAUGGUAACGCGUCUACCUCCUAAGGAGAAGACUGGGGGUUUGAGUCCCGUACGGAACG [C29A C49G C55U], for which the yeast fitness is at most 0.5.

With GUUCCGUUGGCGUAAUGGUAACCCGUCUCCCUCCUAGGGAGAAGACUGCGGGUUGGAGUCCCGUACAGAACG [G23C A37G C55G G67A], the yeast fitness was at most 0.5.

Turning to GUUCCGUUGGCGUAAUGGUAACGCGUCUCCCUCCUAAGAAGAAGAUUGCGGGUUCGAGACCCGUACGGACCG [G39A C46U U59A A70C], the yeast fitness was at most 0.5.

As for GUUCCGUUAGAGUAAUGGUAAGGCGUCUCCCUCCCAAGGAGAAGACUGCGGGUUCGAGUCCCGUACGGAACG [G9A C11A C22G U35C], the yeast fitness was at most 0.5.

GUUCCGUUGGUGUAAUGGUAACGGGUCUCCCUCCUAAGGAGAAGACUGCGGGUUCGAGUCCCGUACGGAGCG [C11U C24G A70G]: the yeast fitness stood at 0.649.

As to GUCCCGUUGGCGUAAUGGUAACGCGUCUCGCUCCUAAGGAGAAGACUGCGGGUUCGAGUCCCGAACGGACCG [U3C C30G U64A A70C], the yeast fitness was at most 0.5.

As for GUUCUGUUGGCGUAAUGGUAACGCGUCUCCCUCCUAAGGAAAAGACUGCGGGUUCGAGUCCCGUACGGAACG [C5U G41A], the yeast fitness stood at 0.906.

As to GUUCUGUUGGCGUAAUGGUAACGCGUCUCCCUCCUAAGGAGAAGACUGCGGGUUCGAGUCACGUACGAAACG [C5U C61A G68A], the yeast fitness is at most 0.5.

For the variant GUUCCGUUGGCGUAAUGGUAACGCAUCUCCCUCCUAAGGAGAAGACUGCGGGUUCGAGUGCCCUACGGAACG [G25A C60G G63C], the yeast fitness was found to be 0.548.

As to GUUCCGUUGGCCUAAUGGUACCGCGCCUCCCUCCUAAGGAGAAGACUGCGGGUUCGAGUAACGUACGGAACG [G12C A21C U26C C60A C61A], the yeast fitness was at most 0.5.

For the variant GUUCCGUUGGCGUAAUGGUAACGCGACUCCCUCCUAAGGAGAAGACUGCGGGUUCGAGUCACGUUCGGAACG [U26A C61A A65U], the yeast fitness was found to be 0.686.

Take GUUCCGUUGGCGUAAUGGUAGCGCGUCUCCCUCCUAUGGAGAAGACUGCGGGUUCGAGUCCCGUAUGGAACG [A21G A37U C66U]: the yeast fitness is at most 0.5.

Consider GUCCCGUUGGCGUAAUGGUAACGCGUCUCCCUCCUAAGGAGAAGCGUGAGGGUUCGAGUCCCGUACGGUACG [U3C A45C C46G C49A A69U], for which the yeast fitness was at most 0.5.

As for GUUCCGUUGGCGUAAUGGUAACGCGUCUCCCUCUUAAGGAGAAGACUGUGGGUUCGAGUCCCGUACGGAACG [C34U C49U], the yeast fitness turned out to be 0.866.

Take GUUCCGUUGGCGUACUGGUAACGCGUCUCCCUCCUAAGGAGAAGAAUGCGGGUUCGAGUCCCGUACGGAACG [A15C C46A]: the yeast fitness amounted to 0.86.

Regarding GUUCCGUUGGCGUAAUGGUAACGCGUCUCUCUCCUAAGGAGAAGACUGCGGCUUCGAGUCCCGUAGGGAACG [C30U G52C C66G], the yeast fitness is 0.707.

Consider GUUCCGUUGGCGUAAUGGUAACGCGUCUCCCUCCUAAGGAGAUGACUGCGGGUUCGAGUCCGGUAAGGCACG [A43U C62G C66A A69C], for which the yeast fitness is 0.67.

Values taken from the RNAGym collection of RNA variant scans (doi:10.1126/science.aae0568).
